Source: ChEMBL document CHEMBL3046353, “Synthesis and fungicidal activity of some 5-membered heterocyclic derivatives containing benzimidazoles” (1993)
Active and inactive are the calls of the source. The rule behind the calls is not given here.

Assays:
Sagittaria latifolia [1] = experiment: Herbicidal activity against Sagittaria latifolia (broadleaf arrowhead) under paddy conditions; format: functional, organism-based
Sagittaria latifolia [2] = experiment: Pre-emergence herbicidal activity against Sagittaria latifolia (broadleaf arrowhead); format: functional, organism-based
Sagittaria latifolia [3] = experiment: Post-emergence herbicidal activity against Sagittaria latifolia (broadleaf arrowhead); format: functional, organism-based
Schoenoplectus acutus [4] = experiment: Herbicidal activity against Schoenoplectus acutus (hardstem bulrush) under paddy conditions; format: functional, organism-based
Schoenoplectus acutus [5] = experiment: Post-emergence herbicidal activity against Schoenoplectus acutus (hardstem bulrush); format: functional, organism-based
Schoenoplectus acutus [6] = experiment: Pre-emergence herbicidal activity against Schoenoplectus acutus (hardstem bulrush); format: functional, organism-based
Echinochloa crus-galli [7] = experiment: Herbicidal activity against Echinochloa crus-galli (barnyard grass) under paddy conditions; format: functional, organism-based
Echinochloa crus-galli [8] = experiment: Post-emergence herbicidal activity against Echinochloa crus-galli (barnyard grass); format: functional, organism-based
Oryza sativa [9] = experiment: Herbicidal activity against Oryza sativa (rice) under paddy conditions; format: functional, organism-based
Echinochloa crus-galli [10] = experiment: Pre-emergence herbicidal activity against Echinochloa crus-galli (barnyard grass); format: functional, organism-based
Oryza sativa [11] = experiment: Pre-emergence herbicidal activity against Oryza sativa (rice); format: functional, organism-based
Abutilon theophrasti [12] = experiment: Post-emergence herbicidal activity against Abutilon theophrasti (velvetleaf); format: functional, organism-based
Oryza sativa [13] = experiment: Post-emergence herbicidal activity against Oryza sativa (rice); format: functional, organism-based
Abutilon theophrasti [14] = experiment: Pre-emergence herbicidal activity against Abutilon theophrasti (velvetleaf); format: functional, organism-based
Convolvulaceae [15] = experiment: Herbicidal activity against Convolvulaceae (morning glory family) under paddy conditions; format: functional, organism-based
Convolvulaceae [16] = experiment: Post-emergence herbicidal activity against Convolvulaceae (morning glory family); format: functional, organism-based
Avena sativa [17] = experiment: Herbicidal activity against Avena sativa under paddy conditions; format: functional, organism-based
Convolvulaceae [18] = experiment: Pre-emergence herbicidal activity against Convolvulaceae (morning glory family); format: functional, organism-based
Avena sativa [19] = experiment: Pre-emergence herbicidal activity against Avena sativa; format: functional, organism-based
Avena sativa [20] = experiment: Post-emergence herbicidal activity against Avena sativa; format: functional, organism-based
Spodoptera litura = experiment: Insecticidal activity against Spodoptera litura; format: functional, organism-based
Tetranychus cinnabarinus = experiment: Insecticidal activity against Tetranychus cinnabarinus (carmine spider mite); format: functional, organism-based
Culex pipiens pallens = experiment: Insecticidal activity against Culex pipiens pallens (mosquito) at 3 to 5 ppm; format: functional, organism-based
Musca domestica = experiment: Insecticidal activity against Musca domestica (house fly); format: functional, organism-based
Rhizoctonia solani = experiment: Fungicidal activity against Rhizoctonia solani at 500 ppm after 7 days by poisoned food technique; format: functional; conditions: 168 h, read-out: GI
In short: (§1)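 Cultures kept on potato dextrose agar. Each compound, dissolved in acetone, was added to potato dextrose agar at a final 500 ppm (w/v) (poisoned food technique). A disc cut from the periphery of a seven-day-old culture was inoculated onto each set. Control sets held potato dextrose agar only. The read-out is percentage inhibition of fungal growth relative to control.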

Helminthosporium = experiment: Fungicidal activity against Helminthosporium oryzae at 500 ppm after 7 days by poisoned food technique; format: functional; conditions: 168 h, read-out: GI; in short: as §1

## Clc1ccc(-c2nnc(SCc3nc4ccccc4[nH]3)o2)cc1
Sagittaria latifolia [1]
  Activity: inactive
Sagittaria latifolia [2]
  Activity: inactive
Sagittaria latifolia [3]
  Activity: inactive
Schoenoplectus acutus [4]
  Activity: inactive
Schoenoplectus acutus [5]
  Activity: inactive
Schoenoplectus acutus [6]
  Activity: inactive
Echinochloa crus-galli [7]
  Activity: inactive
Echinochloa crus-galli [8]
  Activity: inactive
Oryza sativa [9]
  Activity: inactive
Echinochloa crus-galli [10]
  Activity: inactive
Oryza sativa [11]
  Activity: inactive
Abutilon theophrasti [12]
  Activity: inactive
Oryza sativa [13]
  Activity: inactive
Abutilon theophrasti [14]
  Activity: inactive
Convolvulaceae [15]
  Activity: inactive
Convolvulaceae [16]
  Activity: inactive
Avena sativa [17]
  Activity: inactive
Convolvulaceae [18]
  Activity: inactive
Avena sativa [19]
  Activity: inactive
Avena sativa [20]
  Activity: inactive
Spodoptera litura
  Activity: inactive
Tetranychus cinnabarinus
  Activity: inactive
Culex pipiens pallens
  Activity: Active
Musca domestica
  Activity: inactive
Rhizoctonia solani
  inhibition of growth at 500 ppm: 21.2%
Helminthosporium
  inhibition of growth at 500 ppm: 39.7%

## Cc1ccc2[nH]c(CSc3nnc(-c4ccc(Cl)cc4)o3)nc2c1
Sagittaria latifolia [1]
  Activity: inactive
Sagittaria latifolia [2]
  Activity: inactive
Sagittaria latifolia [3]
  Activity: inactive
Schoenoplectus acutus [4]
  Activity: inactive
Schoenoplectus acutus [5]
  Activity: inactive
Schoenoplectus acutus [6]
  Activity: inactive
Echinochloa crus-galli [7]
  Activity: inactive
Echinochloa crus-galli [8]
  Activity: inactive
Oryza sativa [9]
  Activity: inactive
Echinochloa crus-galli [10]
  Activity: inactive
Oryza sativa [11]
  Activity: inactive
Abutilon theophrasti [12]
  Activity: inactive
Oryza sativa [13]
  Activity: inactive
Abutilon theophrasti [14]
  Activity: inactive
Convolvulaceae [15]
  Activity: inactive
Convolvulaceae [16]
  Activity: inactive
Avena sativa [17]
  Activity: inactive
Convolvulaceae [18]
  Activity: inactive
Avena sativa [19]
  Activity: inactive
Avena sativa [20]
  Activity: inactive
Spodoptera litura
  Activity: inactive
Tetranychus cinnabarinus
  Activity: inactive
Culex pipiens pallens
  Activity: Active
Musca domestica
  Activity: inactive
Rhizoctonia solani
  inhibition of growth at 500 ppm: 100%
Helminthosporium
  inhibition of growth at 500 ppm: 100%

## Clc1ccccc1-c1nnc(SCc2nc3ccccc3[nH]2)s1
Sagittaria latifolia [1]
  Activity: inactive
Sagittaria latifolia [2]
  Activity: inactive
Sagittaria latifolia [3]
  Activity: inactive
Schoenoplectus acutus [4]
  Activity: inactive
Schoenoplectus acutus [5]
  Activity: inactive
Schoenoplectus acutus [6]
  Activity: inactive
Echinochloa crus-galli [7]
  Activity: inactive
Echinochloa crus-galli [8]
  Activity: inactive
Oryza sativa [9]
  Activity: inactive
Echinochloa crus-galli [10]
  Activity: inactive
Oryza sativa [11]
  Activity: inactive
Abutilon theophrasti [12]
  Activity: inactive
Oryza sativa [13]
  Activity: inactive
Abutilon theophrasti [14]
  Activity: inactive
Convolvulaceae [15]
  Activity: inactive
Convolvulaceae [16]
  Activity: inactive
Avena sativa [17]
  Activity: inactive
Convolvulaceae [18]
  Activity: inactive
Avena sativa [19]
  Activity: inactive
Avena sativa [20]
  Activity: inactive
Spodoptera litura
  Activity: inactive
Tetranychus cinnabarinus
  Activity: inactive
Culex pipiens pallens
  Activity: Active
Musca domestica
  Activity: inactive
Rhizoctonia solani
  inhibition of growth at 500 ppm: 49.8%
Helminthosporium
  inhibition of growth at 500 ppm: 68.2%

## Nn1c(SCc2nc3ccccc3[nH]2)nnc1-c1ccncc1
Sagittaria latifolia [1]
  Activity: inactive
Sagittaria latifolia [2]
  Activity: inactive
Sagittaria latifolia [3]
  Activity: inactive
Schoenoplectus acutus [4]
  Activity: inactive
Schoenoplectus acutus [5]
  Activity: inactive
Schoenoplectus acutus [6]
  Activity: inactive
Echinochloa crus-galli [7]
  Activity: inactive
Echinochloa crus-galli [8]
  Activity: inactive
Oryza sativa [9]
  Activity: inactive
Echinochloa crus-galli [10]
  Activity: inactive
Oryza sativa [11]
  Activity: inactive
Abutilon theophrasti [12]
  Activity: inactive
Oryza sativa [13]
  Activity: inactive
Abutilon theophrasti [14]
  Activity: inactive
Convolvulaceae [15]
  Activity: inactive
Convolvulaceae [16]
  Activity: inactive
Avena sativa [17]
  Activity: inactive
Convolvulaceae [18]
  Activity: inactive
Avena sativa [19]
  Activity: inactive
Avena sativa [20]
  Activity: inactive
Spodoptera litura
  Activity: inactive
Tetranychus cinnabarinus
  Activity: inactive
Culex pipiens pallens
  Activity: Active
Musca domestica
  Activity: inactive
Rhizoctonia solani
  inhibition of growth at 500 ppm: 29.3%
Helminthosporium
  inhibition of growth at 500 ppm: 30%

## Clc1cccc(-c2nnc(SCc3nc4ccccc4[nH]3)s2)c1
Sagittaria latifolia [1]
  Activity: inactive
Sagittaria latifolia [2]
  Activity: inactive
Sagittaria latifolia [3]
  Activity: inactive
Schoenoplectus acutus [4]
  Activity: inactive
Schoenoplectus acutus [5]
  Activity: inactive
Schoenoplectus acutus [6]
  Activity: inactive
Echinochloa crus-galli [7]
  Activity: inactive
Echinochloa crus-galli [8]
  Activity: inactive
Oryza sativa [9]
  Activity: inactive
Echinochloa crus-galli [10]
  Activity: inactive
Oryza sativa [11]
  Activity: inactive
Abutilon theophrasti [12]
  Activity: inactive
Oryza sativa [13]
  Activity: inactive
Abutilon theophrasti [14]
  Activity: inactive
Convolvulaceae [15]
  Activity: inactive
Convolvulaceae [16]
  Activity: inactive
Avena sativa [17]
  Activity: inactive
Convolvulaceae [18]
  Activity: inactive
Avena sativa [19]
  Activity: inactive
Avena sativa [20]
  Activity: inactive
Spodoptera litura
  Activity: inactive
Tetranychus cinnabarinus
  Activity: inactive
Culex pipiens pallens
  Activity: Active
Musca domestica
  Activity: inactive
Rhizoctonia solani
  inhibition of growth at 500 ppm: 89.5%
Helminthosporium
  inhibition of growth at 500 ppm: 91.2%

## Cc1ccc2[nH]c(CSc3nnc(-c4cccc(Cl)c4)n3N)nc2c1
Sagittaria latifolia [1]
  Activity: inactive
Sagittaria latifolia [2]
  Activity: inactive
Sagittaria latifolia [3]
  Activity: inactive
Schoenoplectus acutus [4]
  Activity: inactive
Schoenoplectus acutus [5]
  Activity: inactive
Schoenoplectus acutus [6]
  Activity: inactive
Echinochloa crus-galli [7]
  Activity: inactive
Echinochloa crus-galli [8]
  Activity: inactive
Oryza sativa [9]
  Activity: inactive
Echinochloa crus-galli [10]
  Activity: inactive
Oryza sativa [11]
  Activity: inactive
Abutilon theophrasti [12]
  Activity: inactive
Oryza sativa [13]
  Activity: inactive
Abutilon theophrasti [14]
  Activity: inactive
Convolvulaceae [15]
  Activity: inactive
Convolvulaceae [16]
  Activity: inactive
Avena sativa [17]
  Activity: inactive
Convolvulaceae [18]
  Activity: inactive
Avena sativa [19]
  Activity: inactive
Avena sativa [20]
  Activity: inactive
Spodoptera litura
  Activity: inactive
Tetranychus cinnabarinus
  Activity: inactive
Culex pipiens pallens
  Activity: Active
Musca domestica
  Activity: inactive
Rhizoctonia solani
  inhibition of growth at 500 ppm: 71.2%
Helminthosporium
  inhibition of growth at 500 ppm: 82.5%

## Cc1ccc2[nH]c(CSc3nnc(-c4ccccc4)s3)nc2c1
Sagittaria latifolia [1]
  Activity: inactive
Sagittaria latifolia [2]
  Activity: inactive
Sagittaria latifolia [3]
  Activity: inactive
Schoenoplectus acutus [4]
  Activity: inactive
Schoenoplectus acutus [5]
  Activity: inactive
Schoenoplectus acutus [6]
  Activity: inactive
Echinochloa crus-galli [7]
  Activity: inactive
Echinochloa crus-galli [8]
  Activity: inactive
Oryza sativa [9]
  Activity: inactive
Echinochloa crus-galli [10]
  Activity: inactive
Oryza sativa [11]
  Activity: inactive
Abutilon theophrasti [12]
  Activity: inactive
Oryza sativa [13]
  Activity: inactive
Abutilon theophrasti [14]
  Activity: inactive
Convolvulaceae [15]
  Activity: inactive
Convolvulaceae [16]
  Activity: inactive
Avena sativa [17]
  Activity: inactive
Convolvulaceae [18]
  Activity: inactive
Avena sativa [19]
  Activity: inactive
Avena sativa [20]
  Activity: inactive
Spodoptera litura
  Activity: inactive
Tetranychus cinnabarinus
  Activity: inactive
Culex pipiens pallens
  Activity: Active
Musca domestica
  Activity: inactive
Rhizoctonia solani
  inhibition of growth at 500 ppm: 64.5%
Helminthosporium
  inhibition of growth at 500 ppm: 71.3%
